Data on eleven molecules can be found in ChEMBL document CHEMBL3351249, “Potent cholesteryl ester transfer protein inhibitors of reduced lipophilicity: 1,1'-spiro-substituted hexahydrofuroquinoline derivatives” (J Med Chem, 2014).

Data set [1] addresses T1, Cholesteryl ester transfer protein (Homo sapiens, UniProt P11597).
T1 sequence (P11597 whole entry): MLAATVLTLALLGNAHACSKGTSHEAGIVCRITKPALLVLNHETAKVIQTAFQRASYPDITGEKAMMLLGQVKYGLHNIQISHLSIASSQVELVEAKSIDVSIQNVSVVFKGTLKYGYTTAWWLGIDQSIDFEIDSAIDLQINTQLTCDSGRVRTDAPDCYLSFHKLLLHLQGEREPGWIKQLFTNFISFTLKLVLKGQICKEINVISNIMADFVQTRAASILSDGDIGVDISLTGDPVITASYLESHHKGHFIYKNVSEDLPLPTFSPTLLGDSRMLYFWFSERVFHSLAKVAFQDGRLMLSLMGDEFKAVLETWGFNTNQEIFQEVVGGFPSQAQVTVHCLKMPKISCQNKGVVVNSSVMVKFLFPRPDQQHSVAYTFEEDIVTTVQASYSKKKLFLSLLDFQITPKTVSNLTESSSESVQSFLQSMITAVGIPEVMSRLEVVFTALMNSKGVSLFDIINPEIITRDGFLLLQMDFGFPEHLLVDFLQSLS
Nature of the data set: Inhibition of human recombinant CETP by fluorescence transfer assay.

The test system of data set [2] is Kidney. The experiment in a line: Drug concentration in kidney of hemizygous human CETP transgenic mouse at 10 mg/kg, po dosed for 5 consecutive days measured on day 21 after cessation of drug treatment. Type of data set: ADME, organism-based. Details: dose 10 mg/kg, route oral; call rule not given here. To be noted: in vivo. In outline:
(§1)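 Male hCETP transgenic mice given oral doses for 5 days in 0.5% hydroxyethylcellulose. Tissues and plasma collected at day 3 and day 21 after the last dose. Fat diluted 6:1 with acetonitrile and homogenized. Analysis by LC/MS/MS on a C18 column with QCs at 4.0−1000 nM, accepted within 30% of target.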

In data set [3] the test system is Plasma. The experiment in a line: Plasma concentration in hemizygous human CETP transgenic mouse at 10 mg/kg, po dosed for 5 consecutive days measured on day 5 and day 7 post dose. Type of data set: ADME, organism-based. Details: dose 10 mg/kg, route oral. The conditions noted are these: in vivo.
Data set [4] can be described thus: Drug concentration in adipose fat of hemizygous human CETP transgenic mouse at 10 mg/kg, po dosed for 5 consecutive days measured on day 3 after cessation of drug treatment. Type of data set: ADME, organism-based, Adipose tissue. The arrangement: dose 10 mg/kg, route oral. The conditions noted are these: in vivo. In outline: as §1
For data set [5], the system named is Mus musculus. The experiment in a line: Increase in HDL-cholesterol in hemizygous human CETP transgenic mouse at 10 mg/kg, po dosed for 5 consecutive days. Type of data set: functional. A digest of the protocol:
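Male hemizygous hCETP or hCETP/hApoB100 transgenic mice, 26−30 weeks, chow-fed. Compound suspended in 0.5% aqueous hydroxyethylcellulose, oral gavage each morning for 5 or 14 days. EDTA blood taken 7 h post-dose (fed for 5-day, after 4 h fast for 14-day) from vena facialis under isoflurane. HDL/LDL cholesterol measured on Cobas Integra 400 Plus. Mean ± SEM, one-way ANOVA with Bonferroni.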

A short description of data set [6]: Terminal elimination half life in healthy human administered as single oral dose. Type of data set: ADME, organism-based. The conditions noted are these: in vivo, read-out: beta t1/2 (converted).
In data set [7] the test system is Plasma. The experiment in a line: Drug concentration in plasma of hemizygous human CETP transgenic mouse at 10 mg/kg, po dosed for 5 consecutive days measured on day 3 after cessation of drug treatment. Type of data set: ADME, organism-based. The arrangement: dose 10 mg/kg, route oral. The conditions noted are these: in vivo. In outline:
as §1

A short description of data set [8]: Drug concentration in testes of hemizygous human CETP transgenic mouse at 10 mg/kg, po dosed for 5 consecutive days measured on day 3 after cessation of drug treatment. The arrangement: dose 10 mg/kg, route oral. Type of data set: ADME, organism-based, Testis. To be noted: in vivo. In outline: as §1
Data set [9] is described as follows: Drug concentration in testes of hemizygous human CETP transgenic mouse at 10 mg/kg, po dosed for 5 consecutive days measured on day 21 after cessation of drug treatment. The arrangement: dose 10 mg/kg, route oral. To be noted: in vivo. Type of data set: ADME, organism-based, Testis. In outline:
as §1

The test system of data set [10] is Kidney. The experiment in a line: Drug concentration in kidney of hemizygous human CETP transgenic mouse at 10 mg/kg, po dosed for 5 consecutive days measured on day 3 after cessation of drug treatment. To be noted: in vivo. Type of data set: ADME, organism-based. Details: dose 10 mg/kg, route oral. A digest of the protocol:
as §1

The subject of data set [11] is Liver. Nature of the data set: Drug concentration in liver of hemizygous human CETP transgenic mouse at 10 mg/kg, po dosed for 5 consecutive days measured on day 3 after cessation of drug treatment. To be noted: in vivo. Type of data set: ADME, organism-based. Details: dose 10 mg/kg, route oral. In outline:
as §1

The nature of data set [12]: Drug concentration in adipose fat of hemizygous human CETP transgenic mouse at 10 mg/kg, po dosed for 5 consecutive days measured on day 21 after cessation of drug treatment. Type of data set: ADME, organism-based, Adipose tissue. Details: dose 10 mg/kg, route oral. To be noted: in vivo. In outline: as §1
Data set [13] deals with Muscle tissue. Nature of the data set: Drug concentration in muscle of hemizygous human CETP transgenic mouse at 10 mg/kg, po dosed for 5 consecutive days measured on day 21 after cessation of drug treatment. Type of data set: ADME, organism-based. The arrangement: dose 10 mg/kg, route oral. The conditions noted are these: in vivo. In outline:
as §1

Data set [14] deals with Muscle tissue. Nature of the data set: Drug concentration in muscle of hemizygous human CETP transgenic mouse at 10 mg/kg, po dosed for 5 consecutive days measured on day 3 after cessation of drug treatment. The arrangement: dose 10 mg/kg, route oral. Type of data set: ADME, organism-based. To be noted: in vivo. In outline:
as §1

Broadly, the IC50 is the concentration that inhibits the measured activity by half. Regarding `CC(C)c1nc2c(c3c1[C@@H](c1ccc(C(F)(F)F)cc1)OC31CCCC1)[C@@H](O)CC(C)(C)C2`, the IC50 in data set [1] amounted to 51 nM.

As to `CC(C)c1nc2c(c3c1[C@@H](c1ccc(C(C)(C)C)cc1)OC31CCCC1)[C@@H](O)CC(C)(C)C2`, the IC50 in [1] was 29 nM.

Turning to `CC(C)c1nc2c(c3c1[C@@H](c1ccc(C(F)(F)F)cc1)OC3(C)C)[C@@H](O)CC(C)(C)C2`, the concentration for half-maximal inhibition (IC50) in data set [1] came out at 548 nM.

On to `CC(C)c1nc2c(c3c1[C@@H](c1ccc(F)cc1)OC31CCCC1)[C@@H](O)CC(C)(C)C2`, for which the 50% inhibitory concentration (IC50) in data set [1] was 796 nM.

For the molecule `CC(C)c1nc2c(c3c1[C@@H](c1ccccc1)OC31CCCC1)[C@@H](O)CC(C)(C)C2`, in [1], the 50% inhibitory concentration (IC50) is 4050 nM.

`COc1cc(F)c(C(C)C)cc1-c1ccc(C(F)(F)F)cc1CN1C(=O)O[C@H](c2cc(C(F)(F)F)cc(C(F)(F)F)c2)[C@@H]1C` [ANACETRAPIB]: the Drug uptake entry in data set [2], in data set [4], in data set [7], in data set [8], in [9] and in [10] was “Active” in each case. In addition, the Drug uptake entry in [11], in data set [12], in data set [13] and in data set [14] was “Active” throughout. The molecule further came in with a concentration in data set [3] of 507 nM. The molecule further yielded an Activity in data set [5] of 50.5%. Also, the half-life in [6] is 83 h.

Take `CC(C)c1nc2c(c3c1[C@H](c1ccc(C(F)(F)F)cc1)OC31CCOCC1)[C@H](O)CC(C)(C)C2`: in [1], the concentration for half-maximal inhibition (IC50) was 576 nM.

Regarding `CCOC(=O)N1c2ccc(C(F)(F)F)cc2[C@@H](N(Cc2cc(C(F)(F)F)cc(C(F)(F)F)c2)C(=O)OC)C[C@H]1CC` [TORCETRAPIB], in data set [6], the half-life is 221 h.

On to `Cc1cc(C)c2c(c1)[C@@H](N(Cc1cc(C(F)(F)F)cc(C(F)(F)F)c1)c1nnn(C)n1)CCCN2C[C@H]1CC[C@H](C(=O)O)CC1` [EVACETRAPIB], for which the half-life in data set [6] is 44 h.

For `CC(C)c1nc2c(c3c1[C@@H](c1ccc(C(F)(F)F)cn1)OC31CCCC1)[C@@H](O)CC(C)(C)C2`, the half-maximal inhibitory concentration (IC50) in [1] was 96 nM.

As for `CC(C)c1nc2c(c3c1[C@@H](c1ccc(C(F)(F)F)nc1)OC31CCCC1)[C@@H](O)CC(C)(C)C2`, in [1], the IC50 is 135 nM.
